The text below walks through data of PubChem BioAssay.

Activity calls are given as the source filed them.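 The calls were made as follows, unless noted: active = growth inhibition above a set limit, 3 SD over mean compound inhibition, in both replicates (cut at about 43% in these data); inconclusive = above the limit in only one replicate; inactive = at or below the limit in both replicates.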

The first assay in a line: Restrictive medium S. cerevisiae growth inhibition, OD615, pilot screen of yeast lifespan reduction project, restrictive growth control (AID 706).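 Also: modified DeaD lifespan yeast strain shifted to restrictive glucose medium.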 Conditions: OD615, 48 h, at 10 µM, active compounds read high. The gist of the method: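 System: modified S. cerevisiae. Buffer or medium: CSMM-D glucose medium. Incubation: 4 h pre-growth plus 48 h compound exposure, 30 °C. Detection: absorbance (optical density) measured at 615 nm.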
For the molecule `Cn1c(=O)c2c(SCC(=O)N3CCN(c4ccccc4)CC3)nc(C3CC3)nc2n(C)c1=O`, the growth inhibition is -3.49% (inactive).

Regarding `CCOc1ccc(Nc2ncnc3c2cnn3-c2ccccc2)cc1`, the growth inhibition is 3.48% (inactive).

With `Cn1c(NC(=O)CCc2ccccc2)cc(=O)n(C)c1=O`, the growth inhibition is -8.72% (inactive).

As to `Cc1ccccc1Nc1ncnc2c1cnn2-c1ccccc1`, the growth inhibition was -4.63% (inactive).

Turning to `CCOc1ccccc1Nc1cc(C)nc2nc(C)nn12`, the growth inhibition was -9.62% (inactive).

On to `CCOC(=O)CNC(=O)c1cn(CC(C)C)c(=O)c2cc(OC)c(OC)cc12`, for which the growth inhibition was -6.08% (inactive).

Take `COc1ccc2cc(S(=O)(=O)N3CCOCC3)ccc2c1`: the growth inhibition is -7.81% (inactive).

`COc1ccc(CCNc2nc(=O)[nH]nc2C)cc1OC`: the growth inhibition is -16.5% (inactive).

On to `Cc1ccc(Cn2nnc3c(=O)n(Cc4ccccc4C)cnc32)cc1`, for which the growth inhibition is -5.54% (inactive).

Consider `O=C(NCc1ccco1)c1cnccn1`, for which the growth inhibition was 5.22% (inactive).

Take `Cc1cccc(OCC2=N/C(=C\N(C)C)C(=O)O2)c1`: the growth inhibition was -9.04% (inactive).

For the molecule `CCSc1nnc(NC(=O)CSc2nc3c(c(=O)n2-c2ccccc2)SCC3)s1`, the growth inhibition is -2.77% (inactive).

`Clc1ccc(OCc2nnc(-c3ccccc3Br)o2)c(Cl)c1`: the growth inhibition is -17% (inactive).

Consider `O=C(COC(=O)c1ccccc1Oc1ccccc1)NCc1ccco1`, for which the growth inhibition is -3.48% (inactive).

Regarding `CCNC(=O)c1c(C)nc2ccccn12`, the growth inhibition was -7.95% (inactive).

With `CCCCC(CC)CNC(=O)c1cccs1` (stereo not given), the growth inhibition is 13.6% (inactive).

Regarding `O=C(Sc1nnc(-c2ccccc2)o1)N1c2ccccc2Sc2ccccc21`, the growth inhibition is 21.9% (inactive).

In the case of `Cc1c(-n2cc(C(=O)O)c(=O)c3cc(F)c(N4CCCC4)c(F)c32)c(=O)n(-c2ccccc2)n1C`, the growth inhibition was -11.4% (inactive).

Take `COc1ccc(N2CCN(S(=O)(=O)c3cccc4cccnc34)CC2)cc1`: the growth inhibition is 8.34% (inactive).

On to `CCN1CCN(CC(=O)Nc2ccc3c(c2)OCO3)C(=O)C1=O`, for which the growth inhibition is -4.2% (inactive).

With `CC(=O)Nc1ccc(C(=O)c2ccccc2)cc1`, the growth inhibition was 6.52% (inactive).

Consider `Cn1c(=O)cc(N2CCCCC2)[nH]c1=O`, for which the growth inhibition is -7.48% (inactive).

For `Cc1csc2ncc(C(=O)NCc3ccccn3)c(=O)n12`, the growth inhibition was 3.67% (inactive).

Regarding `Cc1c(C(=O)NCc2ccccn2)sc2nc(-c3ccccc3)cn12`, the growth inhibition was 13.1% (inactive).

Turning to `O=C(CSc1ccc2nnc(-c3ccc(Cl)cc3)n2n1)N1CCN(c2ccccc2)CC1`, the growth inhibition is 63.7% (active).

Regarding `O=S(=O)(NCCCN1CCN(c2ccccc2F)CC1)c1cccc2cccnc12`, the growth inhibition is 6.3% (inactive).

On to `Cc1ccc2cc(CCNS(=O)(=O)c3ccc(F)cc3)c(=O)[nH]c2c1`, for which the growth inhibition is -8.69% (inactive).

Consider `COc1ccc(-n2c(Cc3cccn3C)nnc2SCC(=O)N2CCC(C)CC2)cc1`, for which the growth inhibition is 18.8% (inactive).

On to `CNc1oc(C)nc1S(=O)(=O)c1ccccc1`, for which the growth inhibition is -7.71% (inactive).

Regarding `Cc1c(Cl)cccc1NC(=O)CN1C(=O)CSc2ncccc21`, the growth inhibition is -0.53% (inactive).

In the case of `O=C(CCN1CCc2ccccc2C1)Nc1ccccc1`, the growth inhibition was -8.03% (inactive).

Turning to `COc1cc2c(cc1OC)C1=C(C#N)CN(C3CCCCC3)CN1CC2`, the growth inhibition is 4.15% (inactive).

`O=C1CC(c2ccc(S(=O)(=O)NC3CC3)cc2)CN1` (stereo not given): the growth inhibition was -7.47% (inactive).

With `CCOC(=O)Cn1c(=O)oc2cc(S(=O)(=O)N3CCc4ccccc43)ccc21`, the growth inhibition was 1.04% (inactive).

In the case of `O=C1CC(c2ccco2)CC2=C1C1c3ccccc3C(=O)N1c1ccccc1N2` (stereo not given), the growth inhibition is -5.43% (inactive).

For the molecule `COc1ccc(Br)cc1C1CC(=O)N2CN(Cc3ccccc3)CSC2=C1C#N` (stereo not given), the growth inhibition is 12.8% (inactive).

As to `C=C(C)Cn1c(COc2ccccc2)nnc1SCC(=O)O`, the growth inhibition is -7.02% (inactive).

Take `Cc1onc(-c2ccccc2Cl)c1C(=O)OCn1nnc2ccccc2c1=O`: the growth inhibition was -2.08% (inactive).

Turning to `Cc1cc(NC(=O)CSc2nc3c(c(=O)n2-c2ccccc2)SC(C)C3)no1` (stereo not given), the growth inhibition was -11.7% (inactive).

In the case of `CCOc1ccc(C2CC(c3ccc(F)cc3)n3ncnc3N2)cc1` (stereo not given), the growth inhibition is -1.42% (inactive).

The nature of another assay: viability gain of MRP-1-high H69AR cells under doxorubicin, pilot screen, MRP-1 activator project, CellTiter-Glo, duplicate (AID 807;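 active = viability increase at or above a cutoff of the median across tested compounds plus 3 SD, cut at about 8.5% in these data, passing the limit was not always enough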;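 also: compound pretreatment 18-22 h then 72 h combined with doxorubicin; 0% = doxorubicin alone and 100% = vehicle without doxorubicin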). Conditions: H69AR viability with doxorubicin, CellTiter-Glo luminescence; at 10 µM; active compounds read high. A general note: In ATP-based viability assays light output follows the ATP content of the culture.
In the case of `Cn1c(=O)c2c(SCC(=O)N3CCN(c4ccccc4)CC3)nc(C3CC3)nc2n(C)c1=O`, the viability increase was -2.93% (inactive).

On to `CCOc1ccc(Nc2ncnc3c2cnn3-c2ccccc2)cc1`, for which the viability increase was 2.06% (inactive).

In the case of `Cn1c(NC(=O)CCc2ccccc2)cc(=O)n(C)c1=O`, the viability increase was -3.77% (inactive).

Take `Cc1ccccc1Nc1ncnc2c1cnn2-c1ccccc1`: the viability increase was -3.78% (inactive).

As for `CCOc1ccccc1Nc1cc(C)nc2nc(C)nn12`, the viability increase was -2.37% (inactive).

`CCOC(=O)CNC(=O)c1cn(CC(C)C)c(=O)c2cc(OC)c(OC)cc12`: the viability increase is -1.77% (inactive).

For the molecule `COc1ccc2cc(S(=O)(=O)N3CCOCC3)ccc2c1`, the viability increase is -1.77% (inactive).

As for `COc1ccc(CCNc2nc(=O)[nH]nc2C)cc1OC`, the viability increase was -1.65% (inactive).

As to `Cc1ccc(Cn2nnc3c(=O)n(Cc4ccccc4C)cnc32)cc1`, the viability increase was -2.98% (inactive).

`O=C(NCc1ccco1)c1cnccn1`: the viability increase is -2.25% (inactive).

For `Cc1cccc(OCC2=N/C(=C\N(C)C)C(=O)O2)c1`, the viability increase was -0.64% (inactive).

As to `CCSc1nnc(NC(=O)CSc2nc3c(c(=O)n2-c2ccccc2)SCC3)s1`, the viability increase is -1.11% (inactive).

Regarding `Clc1ccc(OCc2nnc(-c3ccccc3Br)o2)c(Cl)c1`, the viability increase is -0.17% (inactive).

`O=C(COC(=O)c1ccccc1Oc1ccccc1)NCc1ccco1`: the viability increase was -6.02% (inactive).

For the molecule `CCNC(=O)c1c(C)nc2ccccn12`, the viability increase is -3.03% (inactive).

As to `CCCCC(CC)CNC(=O)c1cccs1` (stereo not given), the viability increase is 0.39% (inactive).

Regarding `O=C(Sc1nnc(-c2ccccc2)o1)N1c2ccccc2Sc2ccccc21`, the viability increase was -4.17% (inactive).

Take `Cc1c(-n2cc(C(=O)O)c(=O)c3cc(F)c(N4CCCC4)c(F)c32)c(=O)n(-c2ccccc2)n1C`: the viability increase is -2.19% (inactive).

As to `COc1ccc(N2CCN(S(=O)(=O)c3cccc4cccnc34)CC2)cc1`, the viability increase is -2.89% (inactive).

As to `CCN1CCN(CC(=O)Nc2ccc3c(c2)OCO3)C(=O)C1=O`, the viability increase is -0.45% (inactive).

Turning to `CC(=O)Nc1ccc(C(=O)c2ccccc2)cc1`, the viability increase was -1.14% (inactive).

As to `Cn1c(=O)cc(N2CCCCC2)[nH]c1=O`, the viability increase is -0.1% (inactive).

In the case of `Cc1csc2ncc(C(=O)NCc3ccccn3)c(=O)n12`, the viability increase was -0.65% (inactive).

Regarding `Cc1c(C(=O)NCc2ccccn2)sc2nc(-c3ccccc3)cn12`, the viability increase is 0.68% (inactive).

Turning to `O=C(CSc1ccc2nnc(-c3ccc(Cl)cc3)n2n1)N1CCN(c2ccccc2)CC1`, the viability increase is -3.11% (inactive).

With `O=S(=O)(NCCCN1CCN(c2ccccc2F)CC1)c1cccc2cccnc12`, the viability increase was -2.92% (inactive).

Consider `Cc1ccc2cc(CCNS(=O)(=O)c3ccc(F)cc3)c(=O)[nH]c2c1`, for which the viability increase was -1.91% (inactive).

Take `COc1ccc(-n2c(Cc3cccn3C)nnc2SCC(=O)N2CCC(C)CC2)cc1`: the viability increase was -0.89% (inactive).

Consider `CNc1oc(C)nc1S(=O)(=O)c1ccccc1`, for which the viability increase was -0.15% (inactive).

Take `Cc1c(Cl)cccc1NC(=O)CN1C(=O)CSc2ncccc21`: the viability increase was -1.13% (inactive).

Regarding `O=C(CCN1CCc2ccccc2C1)Nc1ccccc1`, the viability increase was -4.06% (inactive).

Regarding `COc1cc2c(cc1OC)C1=C(C#N)CN(C3CCCCC3)CN1CC2`, the viability increase was -3.47% (inactive).

As for `O=C1CC(c2ccc(S(=O)(=O)NC3CC3)cc2)CN1` (stereo not given), the viability increase was -2.08% (inactive).

On to `CCOC(=O)Cn1c(=O)oc2cc(S(=O)(=O)N3CCc4ccccc43)ccc21`, for which the viability increase was -1.01% (inactive).

As to `O=C1CC(c2ccco2)CC2=C1C1c3ccccc3C(=O)N1c1ccccc1N2` (stereo not given), the viability increase is 3.98% (inactive).

Take `COc1ccc(Br)cc1C1CC(=O)N2CN(Cc3ccccc3)CSC2=C1C#N` (stereo not given): the viability increase was -4.64% (inactive).

As to `C=C(C)Cn1c(COc2ccccc2)nnc1SCC(=O)O`, the viability increase was -4.09% (inactive).

For the molecule `Cc1onc(-c2ccccc2Cl)c1C(=O)OCn1nnc2ccccc2c1=O`, the viability increase was -1.94% (inactive).

Turning to `Cc1cc(NC(=O)CSc2nc3c(c(=O)n2-c2ccccc2)SC(C)C3)no1` (stereo not given), the viability increase was -2.58% (inactive).

`CCOc1ccc(C2CC(c3ccc(F)cc3)n3ncnc3N2)cc1` (stereo not given): the viability increase was -0.13% (inactive).
